Values after ≈ are worked out from the molar mass of the structure shown. Blank lines part the entries; values can stand above or below the compound they belong to. Active and inactive are the calls of the source. No cut-off for these calls is given here.
Tests used:
[1] = tested on: Candida albicans; assay: Antimicrobial activity against Candida albicans ATCC 10231 by broth microdilution method
[2] = tested on: Escherichia coli; assay: Antimicrobial activity against Escherichia coli ATCC 25922 by broth microdilution method
[3] = tested on: Staphylococcus aureus; assay: Antimicrobial activity against Staphylococcus aureus ATCC 29213 by broth microdilution method
[4] = tested on: Staphylococcus aureus; assay: Antimicrobial activity against Staphylococcus aureus NCTC 8325 incubated for 45 mins; assay type: functional; details: NCTC 8325, 0.75 h
[5] = tested on: A549; assay: Induction of cell cycle arrest in human A549 cells assessed as increase in cells at G0-G1 phase at GI50 concentration by flow cytometry analysis (reference value: 85.46%); assay type: functional
[6] = tested on: UACC-257; assay: Antiproliferative activity against human UACC-257 cells assessed as growth inhibition incubated for 48 hrs by SRB method; assay type: functional
Procedure, shortened: (§1)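 NCI-60 five-dose screen at 0.01, 0.1, 1, 10 and 100 μM, triplicate wells per dose. Cells were in RPMI 1640 with 5% FBS and 2 mM L-glutamine, pre-grown 24 h and then treated for 48 h at 37 °C. Read-out was TCA fixation and SRB absorbance at 515 nm.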

[7] = tested on: A549; assay: Induction of cell cycle arrest in human A549 cells assessed as increase in cells at G0-G1 phase at GI50 concentration by flow cytometry analysis (reference value: 85.41%); assay type: functional
[8] = tested on: Hs-578T; assay: Antiproliferative activity against human Hs-578T cells assessed as growth inhibition incubated for 48 hrs by SRB method
[9] = Upregulation of Bax gene expression in human A549 cells assessed as fold increase by qRT-PCR analysis; assay type: functional
Procedure, shortened: (§2)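 A549/ATCC cells treated, total RNA DNase-treated and checked by 260/280 ratio (1.8–2.1). Reverse transcription with oligo-dT and MuLV RT: 25 °C 10 min, 42 °C 1 h, 99 °C 5 min. qPCR of 40 cycles (95 °C 15 s, 55 °C 30 s, 72 °C 30 s) followed by melt curve. Relative expression by the 2−ΔΔCT method, mean ± SEM.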

[10] = tested on: A549; assay: Induction of cell cycle arrest in human A549 cells assessed as increase in cells at G0-G1 phase at GI50 concentration by flow cytometry analysis (reference value: 85.84%); assay type: functional
[11] = tested on: A549; assay: Downregulation of Bcl-2 gene expression in human A549 cells by qRT-PCR analysis; assay type: functional, cell-based
Procedure, shortened: as §2

[12] = tested on: MDA-MB-231; assay: Antiproliferative activity against human MDA-MB-231 cells assessed as growth inhibition incubated for 48 hrs by SRB method; details: MDA-MB-231, 48 h
[13] = tested on: HOP-92; assay: Antiproliferative activity against human HOP-92 cells assessed as growth inhibition incubated for 48 hrs by SRB method; assay type: functional
Procedure, shortened: as §1

[14] = tested on: SF-268; assay: Antiproliferative activity against human SF-268 cells assessed as growth inhibition incubated for 48 hrs by SRB method; assay type: functional
Procedure, shortened: as §1

[15] = tested on: SNB-75; assay: Antiproliferative activity against human SNB-75 cells assessed as growth inhibition incubated for 48 hrs by SRB method; assay type: functional
Procedure, shortened: as §1

[16] = tested on: NCI-H522; assay: Antiproliferative activity against human NCI-H522 cells assessed as growth inhibition incubated for 48 hrs by SRB method; assay type: functional
Procedure, shortened: as §1

[17] = tested on: HOP-62; assay: Antiproliferative activity against human HOP-62 cells assessed as growth inhibition at 10 uM incubated for 48 hrs by SRB method; assay type: functional; details: read-out: GI
Procedure, shortened: (§3)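 NCI-60 one-dose screen at 10 μM. Cells were grown in RPMI 1640 with 5% FBS and 2 mM L-glutamine and plated at 5000–40 000 cells/well for 24 h. Drug exposure was 48 h at 37 °C, 5% CO2. Cells were fixed with TCA, stained with 0.4% SRB and read at 515 nm. Growth is expressed as percent of untreated control and time-zero plates.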

[18] = tested on: A549; assay: Induction of cell cycle arrest in human A549 cells assessed as decrease in cells at G2/M phase at GI50 concentration by flow cytometry analysis (reference value: 13.15 to 13.37%); assay type: functional; design: scale not given: the % may be the effect or the level left
[19] = tested on: RXF 393; assay: Antiproliferative activity against human RXF 393 cells assessed as growth inhibition incubated for 48 hrs by SRB method; assay type: functional
Procedure, shortened: as §1

[20] = tested on: SNB-19; assay: Antiproliferative activity against human SNB-19 cells assessed as growth inhibition at 10 uM incubated for 48 hrs by SRB method; assay type: functional; details: read-out: GI
Procedure, shortened: as §3

[21] = tested on: SK-MEL-2; assay: Antiproliferative activity against human SK-MEL-2 cells assessed as growth inhibition at 10 uM incubated for 48 hrs by SRB method; assay type: functional; details: read-out: GI
Procedure, shortened: as §3

[22] = tested on: SF-295; assay: Antiproliferative activity against human SF-295 cells assessed as growth inhibition at 10 uM incubated for 48 hrs by SRB method; assay type: functional; details: read-out: GI
Procedure, shortened: as §3

[23] = tested on: OVCAR-8; assay: Antiproliferative activity against human OVCAR-8 cells assessed as growth inhibition incubated for 48 hrs by SRB method; assay type: functional
Procedure, shortened: as §1

[24] = tested on: U-251; assay: Antiproliferative activity against human U-251 cells assessed as growth inhibition incubated for 48 hrs by SRB method; assay type: functional
Procedure, shortened: as §1

[25] = tested on: UACC-62; assay: Antiproliferative activity against human UACC-62 cells assessed as growth inhibition at 10 uM incubated for 48 hrs by SRB method; assay type: functional; details: read-out: GI
Procedure, shortened: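 NCI-60 one-dose screen at 10 μM. Cells grown in RPMI 1640 with 5% FBS and 2 mM L-glutamine, plated at 5000–40 000 cells/well and preincubated 24 h at 37 °C, 5% CO2. Drug exposure 48 h. Fixed with TCA and stained with 0.4% SRB, absorbance read at 515 nm. Percent growth calculated against untreated control and time-zero plates.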

[26] = tested on: U-251; assay: Antiproliferative activity against human U-251 cells assessed as growth inhibition at 10 uM incubated for 48 hrs by SRB method; assay type: functional; details: read-out: GI
Procedure, shortened: as §3

[27] = Upregulation of p53 gene expression in human A549 cells assessed as fold increase by qRT-PCR analysis; assay type: functional
Procedure, shortened: as §2

[28] = tested on: UACC-62; assay: Antiproliferative activity against human UACC-62 cells assessed as growth inhibition incubated for 48 hrs by SRB method; assay type: functional
Procedure, shortened: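 NCI-60 five-dose screen at 0.01, 0.1, 1, 10 and 100 μM, triplicate wells per dose. Cells grown in RPMI 1640/5% FBS, preincubated 24 h, then exposed 48 h at 37 °C. TCA fixation, SRB stain, A515.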

[29] = tested on: A549; assay: Induction of cell cycle arrest in human A549 cells assessed as decrease in cells at S phase at GI50 concentration by flow cytometry analysis (reference value: 0.31 to 0.51%); assay type: functional; design: scale not given: the % may be the effect or the level left
[30] = tested on: SF-295; assay: Antiproliferative activity against human SF-295 cells assessed as growth inhibition incubated for 48 hrs by SRB method; assay type: functional
Procedure, shortened: as §1

MIC [1]: > 128 µg/mL
MIC [2]: 1 µg/mL (≈ 2.15 µM)
MIC [3]: 4 µg/mL (≈ 8.61 µM)
MIC [4]: 3 µg/mL (≈ 6.45 µM)
SMILES: CNC(=O)c1cc(Oc2ccc(NC(=O)Nc3ccc(Cl)c(C(F)(F)F)c3)cc2)ccn1 [SORAFENIB]

MIC [1]: 512 µg/mL (≈ 1330 µM)
MIC [2]: > 1020 µg/mL
MIC [3]: 512 µg/mL (≈ 1330 µM)
GI50 [12]: 6.83 µM
GI50 [16]: 4.55 µM
GI50 [23]: 6.24 µM
GI50 [24]: 6.94 µM
SMILES: O=C(NC(=S)Nc1ccc(-c2ccc(=O)[nH]n2)cc1)c1cccc(Cl)c1
Activity [5]: 89.51%
GI50 [6]: 5.59 µM
Activity [7]: 90.86%
GI50 [8]: 5.8 µM
fold change (FC) [9]: 3
Activity [10]: 89.87%
Activity [11]: Active
GI50 [13]: 3.18 µM
GI50 [14]: 6.91 µM
GI50 [15]: 3.92 µM
inhibition of growth at 10 µM [17]: 94.6%
Activity [18]: 8.95%
GI50 [19]: 6.6 µM
inhibition of growth at 10 µM [20]: 91.2%
inhibition of growth at 10 µM [21]: 98%
inhibition of growth at 10 µM [22]: 93%
inhibition of growth at 10 µM [25]: 91%
inhibition of growth at 10 µM [26]: 96.1%
fold change (FC) [27]: 3
GI50 [28]: 4.07 µM
Activity [29]: 0.19%
GI50 [30]: 7.23 µM

Source: ChEMBL document CHEMBL6083209, “Pyridazinone-based derivatives as anticancer agents endowed with anti-microbial activity: molecular design, synthesis, and biological investigation” (RSC Med Chem, 2024)
